The values below come from publication PMC5955456 (Virulence, 2018).

In one experiment the test system is E. coli. As to the kind of experiment: Viable count analysis. It is filed as cell-based, Escherichia coli. The note with it: GGL27 1 µM, 1 hour at 37°C, normal human citrated plasma; Fig. 3h. In a few lines:
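Mid-exponential E. coli grown in Todd-Hewitt broth and washed. 2 x 10^8 cfu/ml incubated 60 min at 37°C with test peptide in 100% human citrated plasma, or in plasma pretreated 3 h with IdeS (0.2 µg/µl) to remove IgG. Serial dilutions plated on TH agar overnight at 37°C; cfu counted and expressed as % survival, mean ± SD.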

The next experiment deals with bacteria. The note with it: buffer with physiological salt content or plasma; ref [7]; cited from earlier work.
For experiment [1], the system named is intrinsic pathway of coagulation. Description: aPTT clotting assay in crocodile plasma. It is filed as biochemical, crocodile (Crocodylus siamensis). The following applies: peptide 50 µM in citrated crocodile plasma; n=3; Fig. 4b; words.
Experiment [2] has the same test system. Description: aPTT clotting assay in turkey plasma. The experiment is classed as biochemical. The note with it: peptide 50 µM in citrated turkey plasma; n=3; Fig. 4c; words.

No end group written: not given here.

In the case of GGLIKTKRKRKKQRVKIAYEEIFVKNM [GGL27], the “killing of E. coli” value in the experiment with E. coli is given as about 100%.

On to “LL-37: antibacterial peptide (LLGDFFRKSKEKIGKEFKRIVQRIKDFLRNLVPRTES; Antibacterial peptide LL-37; UniProt P49913 134-170, looked up)”, for which the “killing activity in physiological salt or plasma” value in the experiment with bacteria is “lose their killing activity”.

On to “RGIIKIKRKRKKQPEKMVRDEIIIERI [American alligator]”, for which the aPTT clotting time entry in experiment [1] was “clotting times were prolonged”. As for “RRLIRIKKKKKQSLKTVGEEIIRGRIQ [Common turkey]”, the aPTT clotting time result in experiment [2] is “shortened clotting time”.
